ChEMBL document CHEMBL2163250, “Carbonylhydrazide-based molecular tongs inhibit wild-type and mutated HIV-1 protease dimerization” (J Med Chem, 2012)
Converted amounts (≈) assume the structure as drawn. The source made the active and inactive calls. The rule behind the calls is not given here.

Key:
[1] = target: Protease (Human immunodeficiency virus 1) (UniProt Q9YQ12); assay: Inhibition of HIV1 protease dimerization expressed in Escherichia coli Rosetta(DE3) using DABCYL-gamma-abu-Ser-Gln-Asn-Tyr-Pro-Ile-Val-Gln-EDANS as substrate at 28 uM by fluorimetric assay
[2] = target: Protease (Human immunodeficiency virus 1) (UniProt Q9YQ12); assay: Inhibition of HIV1 protease dimerization expressed in Escherichia coli Rosetta(DE3) at 5 uM by 1-Anilino-8-naphthalene sulfonate-based fluorescent probe binding assay
Outline: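 Recombinant PR (350 nM) in 100 mM sodium acetate, 1 M NaCl, 1 mM EDTA, pH 4.7, incubated at 25 °C with or without 5 μM inhibitor. ANS was then added at final 10–60 μM, with final DMSO 0.2% (v/v). Excitation 370 nm, emission 470 nm. Fluorescence was corrected for ANS plus inhibitor without enzyme, and each measurement was averaged over five reads.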

Protease = Protease (Human immunodeficiency virus 1, UniProt Q9YQ12); assay: Inhibition of HIV1 protease dimerization expressed in Escherichia coli Rosetta(DE3) using DABCYL-gamma-abu-Ser-Gln-Asn-Tyr-Pro-Ile-Val-Gln-EDANS as substrate by Zhang-Poorman kinetic analysis
Outline: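 Recombinant PR expressed in E. coli Rosetta (DE3)pLysS from a pET-9 vector. Fluorogenic substrate at 5.2 μM (ex 340, em 490 nm) in 100 mM sodium acetate, 1 mM EDTA, 1 M NaCl, pH 4.7, 30 °C, final DMSO 3% (v/v). At least six enzyme concentrations (5.33–18.6 nM) and inhibitor 0.5–28 μM. Kid from Zhang–Poorman analysis, at least triplicate.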

Renin (Homo sapiens) = target: T1, Renin (Homo sapiens) (UniProt P00797); assay: Inhibition of recombinant renin using Arg-Glu(EDANS)-Ile-His-Pro-Phe-His-Leu-Val-Ile-His-Thr-Lys-(DABCYL)-Arg as substrate at 10 uM by fluorimetric analysis
T1 sequence (whole entry): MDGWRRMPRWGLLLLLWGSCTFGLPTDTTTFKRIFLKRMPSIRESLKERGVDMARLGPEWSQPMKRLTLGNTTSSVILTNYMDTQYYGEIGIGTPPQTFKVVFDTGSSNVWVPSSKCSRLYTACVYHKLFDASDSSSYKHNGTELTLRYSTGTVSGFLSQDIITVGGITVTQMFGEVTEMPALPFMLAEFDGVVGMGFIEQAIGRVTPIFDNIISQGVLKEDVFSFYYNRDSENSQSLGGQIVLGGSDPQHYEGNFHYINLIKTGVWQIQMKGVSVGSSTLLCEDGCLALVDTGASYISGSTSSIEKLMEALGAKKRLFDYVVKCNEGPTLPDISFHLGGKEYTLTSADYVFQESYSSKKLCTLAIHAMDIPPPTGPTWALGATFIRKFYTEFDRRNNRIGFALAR
Outline: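 Renin activity read fluorometrically with the EDANS/DABCYL substrate (Km 3.3 μM) at 5 μM in 50 mM Tris–HCl, 100 mM NaCl, 1 mM EDTA, pH 8.0. Excitation 340 nm, emission 500 nm. Compounds were tested at 10 μM.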

Sus scrofa = species: Sus scrofa; assay: Inhibition of […] using Abz-Thr-Ile-Nle-(p-NO2-Phe)-Gln-Arg-NH2 as substrate at 10 uM by fluorimetric analysis
Outline: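 Pepsin from porcine gastric mucosa assayed fluorometrically in 10 mM NaHCOO, pH 3.5, with 20 μM Abz-Thr-Ile-Nle-(p-NO₂-Phe)-Gln-Arg-NH₂ substrate (Km 13.3 μM). Excitation 337 nm, emission 410 nm. Compounds were tested at 10 μM.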

[3] = Inhibition of HIV1 protease MDR-HM mutant dimerization expressed in Escherichia coli Rosetta(DE3) using DABCYL-gamma-abu-Ser-Gln-Asn-Tyr-Pro-Ile-Val-Gln-EDANS as substrate by Zhang-Poorman kinetic analysis; parameters: species or system Human immunodeficiency virus 1
Outline: (§1)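 Recombinant protease produced in E. coli Rosetta (DE3)pLysS from a pET-9 vector. Fluorimetric assay (ex 340, em 490 nm) run in 100 mM sodium acetate, 1 mM EDTA, 1 M NaCl, pH 4.7, at 30 °C with 3% (v/v) final DMSO. Substrate held at 5.2 μM, at least six enzyme concentrations (5.33−18.6 nM), inhibitor 0.5−28 μM. Kid derived from Zhang−Poorman analysis. At least triplicate.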

[4] = Inhibition of HIV1 protease ANAM-11 mutant dimerization expressed in Escherichia coli Rosetta(DE3) using DABCYL-gamma-abu-Ser-Gln-Asn-Tyr-Pro-Ile-Val-Gln-EDANS as substrate by Zhang-Poorman kinetic analysis; parameters: species or system Human immunodeficiency virus 1; outline: as §1
[5] = Chemical stability in RPMI medium up to 48 hrs in presence of 20% fetal calf serum; type: physicochemical; conditions: cattle
Outline: (§2)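 Inhibitor incubated at 37 °C in RPMI culture medium with 20% fetal calf serum for up to 2 days. Incubations stopped with ethanol, cooled to 4 °C and centrifuged, and the supernatant analysed by HPLC. Half-life came from least-squares linear regression of a semilog plot of remaining inhibitor versus incubation time.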

[6] = Half life of the compound in RPMI medium in presence of 20% fetal calf serum; type: physicochemical; conditions: cattle, RPMI medium with 20% fetal calf serum; outline: as §2
[7] = Solubility of the compound; type: physicochemical

Sequence of Protease (Q9YQ12 whole entry): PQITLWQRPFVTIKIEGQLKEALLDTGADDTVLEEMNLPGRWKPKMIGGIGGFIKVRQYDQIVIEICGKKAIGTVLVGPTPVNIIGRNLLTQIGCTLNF
Sequence of Protease (Human immunodeficiency virus 1) (Q9YQ12 as listed by the source): as the sequence (Q9YQ12 whole entry) above

With `CC(C)[C@H](NC(=O)CCCOc1ccc2ccc(OCCCC(=O)O)cc2c1)C(=O)NNC(=O)[C@@H](NC(=O)OC(C)(C)C)C(C)C` the inhibition [1] was 0%.
With `CC(=O)N[C@H](C(=O)N[C@H](C(=O)N[C@@H](CC(C)C)[C@@H](O)CC(=O)N[C@@H](C)C(=O)N[C@@H](CC(C)C)[C@@H](O)CC(=O)O)C(C)C)C(C)C` the inhibition [2] was “inactive”.
`CC(=O)NNC(=O)NNC(=O)CCNC(=O)CCCOc1ccc2ccc(OCCCC(=O)NCCC(=O)NNC(=O)NNC(C)=O)cc2c1` gave an inhibition [1] of 0%.
`CC(=O)NNC(=O)NNC(=O)[C@H](CCCCNC(=O)CCCOc1ccc2ccc(OCCCC(=O)NCCCC[C@H](NC(=O)OC(C)(C)C)C(=O)NNC(=O)NNC(C)=O)cc2c1)NC(=O)OC(C)(C)C` gave an inhibition [1] of 0%.
In the case of `COC(=O)[C@@H](NC(=O)[C@H](CC(C)C)NC(=O)[C@@H](NC(=O)CCCOc1ccc2ccc(OCCCC(=O)N[C@H](C(=O)N[C@@H](CC(C)C)C(=O)N[C@H](C(=O)OC)C(C)C)C(C)C)cc2c1)C(C)C)C(C)C`, the inhibition [2] is reported as “Active” and the Ki (Protease) is reported as 0.56 µM.
In the case of `CC(=O)NNC(=O)NNC(=O)[C@@H](NC(=O)CCCOc1ccc2ccc(OCCCC(=O)N[C@H](C(=O)NNC(=O)NNC(C)=O)C(C)C)cc2c1)C(C)C`, the inhibition [1] is reported as 21%.
With `CC(C)(C)NC(=O)[C@@H]1C[C@@H]2CCCC[C@@H]2CN1C[C@@H](O)[C@H](Cc1ccccc1)NC(=O)[C@H](CC(N)=O)NC(=O)c1ccc2ccccc2n1` the inhibition [2] was “inactive”.
In the case of `CC(C)[C@H](NC(=O)CCCOc1ccc2ccc(OCCCC(=O)N[C@H](C(=O)NNC(=O)[C@@H](NC(=O)OC(C)(C)C)C(C)C)C(C)C)cc2c1)C(=O)NNC(=O)[C@@H](NC(=O)OC(C)(C)C)C(C)C`, the inhibition (Renin (Homo sapiens)) is reported as “inactive”, the inhibition [2] is reported as “Active” and the inhibition (Sus scrofa) is reported as “inactive”. For the same compound, the Ki [3] was 0.16 µM, the Ki [4] was 0.08 µM and the Ki (Protease) was 0.05 µM. For the same compound, the Stability [5] was “Stable”.
For `COC(=O)CCNC(=O)NNC(=O)NNC(=O)CCCOc1ccc2ccc(OCCCC(=O)NNC(=O)NNC(=O)NCCC(=O)OC)cc2c1`, the inhibition [1] was 0%.
With `CC(C)CN(C[C@@H](O)[C@H](Cc1ccccc1)NC(=O)O[C@H]1CCOC1)S(=O)(=O)c1ccc(N)cc1` the inhibition [2] was “inactive”.
In the case of `COC(=O)[C@@H](NC(=O)[C@H](CC(C)C)NC(=O)[C@@H](NC(=O)CCCOc1ccc2ccc(OCCCC(=O)N[C@H](C(=O)NNC(=O)[C@@H](NC(=O)OC(C)(C)C)C(C)C)C(C)C)cc2c1)C(C)C)C(C)C`, the inhibition (Renin (Homo sapiens)) is reported as “inactive”, the inhibition [2] is reported as “Active” and the half-life [6] is reported as 24 h. The inhibition (Sus scrofa) was “inactive”, the Ki [3] was 0.16 µM and the Ki [4] was 0.1 µM. For the same compound, the Ki (Protease) was 0.09 µM.
For `CNC(=O)NNC(=O)NNC(=O)CCCOc1ccc2ccc(OCCCC(=O)NNC(=O)NNC(=O)NC)cc2c1`, the inhibition [1] was 13%.
With `COC(=O)[C@@H](NC(=O)[C@H](CC(C)C)NC(=O)[C@@H](NC(=O)CCCOc1ccc2ccc(OCCCC(=O)NNC(=O)NNC(=O)N[C@H](C(N)=O)C(C)C)cc2c1)C(C)C)C(C)C` the inhibition (Renin (Homo sapiens)) was “inactive”, the inhibition [2] was “Active” and the half-life [6] was 24 h. For the same compound, the inhibition (Sus scrofa) was “inactive”, the Ki [3] was 0.27 µM and the Ki [4] was 0.17 µM. For the same compound, the Ki (Protease) was 0.15 µM.
In the case of `CC(C)[C@H](NC(=O)NNC(=O)NNC(=O)CCCOc1ccc2ccc(OCCCC(=O)NNC(=O)NNC(=O)N[C@H](C(N)=O)C(C)C)cc2c1)C(N)=O`, the inhibition (Renin (Homo sapiens)) is reported as “inactive”, the inhibition (Sus scrofa) is reported as “inactive” and the solubility [7] is reported as 300 µg/mL (≈ 394 µM). It also gave a Ki [3] of 1.6 µM, a Ki [4] of 0.8 µM and a Ki (Protease) of 0.7 µM. The Stability [5] was “Stable”.
